Reference: ChEMBL document CHEMBL4819012, “Discovery of novel 2-aryl-3-sulfonamido-pyridines (HoAns) as microtubule polymerization inhibitors with potent antitumor activities” (Eur J Med Chem, 2021)
Calls of active or inactive are those of the source. The rule behind the calls is not given here.

Tests used:
Tubulin (Homo sapiens) = Tubulin (Homo sapiens) (UniProt P68371+Q9H4B7+P0DPH7+P68366+Q13509+Q71U36+P04350+Q3ZCM7+P07437+P68363+Q9BQE3+Q6PEY2+Q13885+Q9BVA1+Q9BUF5); test: Inhibition of tubulin polymerization in human RKO cells assessed as fragmentation of microtubule at 1 uM measured 24 hrs by DAPI staining based immunoflourescence assay; type: cell-based
Summary of the method: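 RKO cells on coverslips (2.5×10^5 per well) incubated overnight, then treated for 24 h at 0.5 or 1 μM, DMSO, or 1 μM comparators. Fixed in cold methanol 10 min, permeabilized with 0.25% Triton X-100, blocked in 1% BSA at 4 °C overnight. Stained with anti-β-tubulin (1:100, 2 h RT) and Alexa Fluor 594 secondary (1:500, 1 h), nuclei with DAPI; imaged by fluorescence microscopy.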

SW-620 [1] = test: Induction of apoptosis in human SW-620 cells assessed as viable cells at 1 uM measured after 24 hrs by PI/Annexin V staining based flow cytometry assay (reference value: 93.89%); type: functional; settings: read-out: Activity
PLC-PRF-5 = test: Antiproliferative activity against human PLC-PRF-5 cells assessed as cell viability measured after 72 hrs by MTS method; type: functional, cell-based; settings: PLC-PRF-5, 72 h
Summary of the method: (§1)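 Log-phase cells plated at 5×10^3–6×10^3 per well for 24 h, then given graded compound concentrations in fresh medium for 72 h, five replicate wells. Medium replaced with medium containing 10% MTS, 30 min or more at 37 °C in dark; OD 490 nm read. IC50 by nonlinear regression; mean ± SD of at least three experiments.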

PANC-1 [2] = test: Antiproliferative activity against human PANC-1 cells assessed as cell viability measured after 72 hrs by MTS method; type: functional, cell-based; settings: PANC-1, 72 h; summary of the method: as §1
HUVEC [3] = test: Cytotoxicity against human HUVEC cells assessed as inhibition of cell proliferation measured after 24 hrs by MTS assay; type: cell-based
Summary of the method: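 HUVECs exposed to graded concentrations for 24 h; viability read by MTS assay; IC50 reported as mean ± SD.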

RKO [4] = test: Induction of cell cycle arrest in human RKO cells assessed as accumulation of cells in G2 phase at 1 uM measured after 24 hrs by PI staining based flow cytometry method (reference value: 10.79%); type: functional
SK-BR-3 = test: Antiproliferative activity against human SK-BR-3 cells assessed as cell viability measured after 72 hrs by MTS method; type: functional, cell-based; settings: SK-BR-3, 72 h; summary of the method: as §1
SW-620 [5] = test: Induction of apoptosis in human SW-620 cells assessed as early apoptotic cells at 1 uM measured after 24 hrs by PI/Annexin V staining based flow cytometry assay (reference value: 2.41%); type: functional
SW-620 [6] = test: Antiproliferative activity against human SW-620 cells assessed as cell viability measured after 72 hrs by MTS method; type: functional, cell-based; settings: SW-620, 72 h; summary of the method: as §1
PANC-1 [7] = test: Induction of cell cycle arrest in human PANC-1 cells assessed as accumulation of cells in G1 phase at 1 uM measured after 24 hrs by PI staining based flow cytometry method (reference value: 31.35%); type: functional
[8] = Antiproliferative activity against human HCCLM3 cells assessed as cell viability measured after 72 hrs by MTS method; type: functional, cell-based; settings: HCCLM3, 72 h; summary of the method: as §1
RKO [9] = test: Induction of cell cycle arrest in human RKO cells assessed as accumulation of cells in S phase at 1 uM measured after 24 hrs by PI staining based flow cytometry method (reference value: 49.66%); type: functional
[10] = molecular target: Tubulin beta (Homo sapiens) (UniProt P68371+Q9H4B7+Q13509+P04350+Q3ZCM7+P07437+Q13885+Q9BVA1+Q9BUF5+A6NNZ2); test: Inhibition of N,N'-Ethylenebis(iodoacetamide) binding to beta tubulin in human SW-620 cells at 20 to 40 uM preincubated for 2 hrs followed by addition of EBI and measured after 2 hrs by western blot assay; type: cell-based; settings: dose 20-40 µM
Summary of the method: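 SW620 cells (5×10^5 per well) pretreated for 2 h with 10, 20 or 40 μM of test agent or DMSO, then given 100 μM EBI for 2 h. Lysed in SDS loading buffer. β-tubulin and β-tubulin–EBI adduct bands resolved by western blot probed with anti-β-tubulin.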

PANC-1 [11] = test: Induction of cell cycle arrest in human PANC-1 cells assessed as accumulation of cells in S phase at 1 uM measured after 24 hrs by PI staining based flow cytometry method (reference value: 65%); type: functional
RKO [12] = test: Induction of apoptosis in human RKO cells assessed as increase in ROS levels at 0.5 uM measured after 24 hrs by DCFH-DA staining based flow cytometry method relative to control; type: functional
Summary of the method: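 Cells at 5×10^5 per well exposed to 0.25 or 0.5 µM for 24 h, then loaded with 5 µM DCFH-DA in serum-free medium 30 min at 37 °C; washed, harvested, read by flow cytometry (ex 488/em 525 nm). ROS given as ratio of treated to control; at least three experiments.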

BT-474 = test: Antiproliferative activity against human BT-474 cells assessed as cell viability measured after 72 hrs by MTS method; type: functional, cell-based; settings: BT-474, 72 h; summary of the method: as §1
HUVEC [13] = test: Anti-vascular activity against human HUVEC cells assessed as wound closure at 1 uM measured after 24 hrs by wound closure assay (reference value: 71.8%); type: functional
RKO [14] = test: Induction of apoptosis in human RKO cells assessed as viable cells at 1 uM measured after 24 hrs by PI/Annexin V staining based flow cytometry assay (reference value: 96.6%); type: functional; settings: read-out: Activity
RKO [15] = test: Induction of apoptosis in human RKO cells assessed as increase in Bax expression at 0.5 to 1 uM measured after 24 hrs by western blot assay; type: functional, cell-based; settings: dose 0.5-1 µM
Summary of the method: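 RKO or SW620 cells at 4×10^5–5×10^5 per well treated with 0.5 and 1 µM for 24 h; lysed in SDS loading buffer, boiled, SDS-PAGE, PVDF transfer; probed with anti-Bax or anti-cleaved PARP (1:1000) overnight at 4 °C, HRP secondary, ECL detection; β-actin control.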

SW-620 [16] = test: Induction of cell cycle arrest in human SW-620 cells assessed as reduction in Cyclin B1 expression at 0.5 to 1 uM measured after 24 hrs by western blot assay; type: functional, cell-based; settings: dose 0.5-1 µM
Summary of the method: (§2)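 RKO or SW620 cells (4×10^5–5×10^5 per well) exposed to 0.5 or 1 μM or DMSO for 24 h. Lysed in SDS loading buffer, boiled, run on 8–15% SDS-PAGE and moved to PVDF. Blocked in 5% milk, probed overnight at 4 °C with anti-Cdc2 or anti-cyclin B1 (1:1000), β-actin as reference. HRP secondary and ECL detection. Done at least three times.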

PANC-1 [17] = test: Induction of cell cycle arrest in human PANC-1 cells assessed as accumulation of cells in G2 phase at 0.5 uM measured after 24 hrs by PI staining based flow cytometry method (reference value: 3.63%); type: functional
SW-620 [18] = test: Induction of cell cycle arrest in human SW-620 cells assessed as reduction in cdc2 expression at 0.5 to 1 uM measured after 24 hrs by western blot assay; type: functional, cell-based; settings: dose 0.5-1 µM; summary of the method: as §2
PANC-1 [19] = test: Induction of cell cycle arrest in human PANC-1 cells assessed as accumulation of cells in G1 phase at 0.5 uM measured after 24 hrs by PI staining based flow cytometry method (reference value: 31.35%); type: functional

SMILES	inhibition (Tubulin (Homo sapiens))	viability at 1 µM (SW-620 [1]) [%]	IC50 (PANC-1 [2]) [nM]	IC50 (HUVEC [3]) [nM]	Activity (RKO [4]) [%]	IC50 (SK-BR-3) [nM]	Activity (SW-620 [5]) [%]	IC50 (SW-620 [6]) [nM]	Activity (PANC-1 [7]) [%]	IC50 [8] [nM]	Activity (RKO [9]) [%]	Activity (PANC-1 [11]) [%]	fold change (FC) (RKO [12])	IC50 (BT-474) [nM]	Activity (HUVEC [13]) [%]	viability at 1 µM (RKO [14]) [%]	Activity (RKO [15])	Activity (SW-620 [16])	other results
COc1ccc(S(=O)(=O)Nc2cccnc2Nc2ccc(O)cc2)cc1 [ABT-751]	Active	85.6	837	9200	52.8	143	8.35	2790	31.44	671	46.23	33.13	2	8390	18	88.4	Active	Active	IC50 (PLC-PRF-5): 792 nM; inhibition [10]: Dose-Dependent Effect
COc1ccc(S(=O)(=O)Nc2cccnc2-c2ccc(C#N)c(F)c2)cc1	Active	87.3	729	8900	47.76	431	10.09	673	2.04	963	43.49	40.54	1.5	1190	20.1	61	Active	Active	Activity (PANC-1 [17]): 15.67%; Activity (SW-620 [18]): Active; Activity (PANC-1 [19]): 34.22%
